This is one part of a sample in which hits are shown more often than they occur.
Avidin fluor: compound fluoresces at 488/530 nm on avidin beads; compound fluorescence 488/530 nm, flow cytometry; active compounds read high; 0.38% of 220,000 active; AID 1775; fluorescence (KMESF) at 10 µM; in the data active = fluorescence above about 47
PKD1 inh: blocks activity of human protein kinase D1; 0.056% of 200,000 active; PKD1 kinase fluorescence polarization assay; AID 797; inhibition, % (concentration not given with the values)
Lmaj promast: inhibitors of Leishmania major promastigote growth | inhibition, % at 10 µM | 9% of 200,000 active | Leishmania major promastigotes, resazurin fluorescence viability;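 also: promastigotes grown with compound for 44 hours at 28 °C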
ABCG2 inh: human ABCG2 inhibition, ABCB1 as counter-screen; 0.1% of 190,000 active; IgMXP3 cells, JC-1 efflux, flow cytometry; inhibition, % at 6.6 µM; AID 1325; Q9UNQ0;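 active = inhibition above 80%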
Target sequence (Q9UNQ0 whole entry, looked up): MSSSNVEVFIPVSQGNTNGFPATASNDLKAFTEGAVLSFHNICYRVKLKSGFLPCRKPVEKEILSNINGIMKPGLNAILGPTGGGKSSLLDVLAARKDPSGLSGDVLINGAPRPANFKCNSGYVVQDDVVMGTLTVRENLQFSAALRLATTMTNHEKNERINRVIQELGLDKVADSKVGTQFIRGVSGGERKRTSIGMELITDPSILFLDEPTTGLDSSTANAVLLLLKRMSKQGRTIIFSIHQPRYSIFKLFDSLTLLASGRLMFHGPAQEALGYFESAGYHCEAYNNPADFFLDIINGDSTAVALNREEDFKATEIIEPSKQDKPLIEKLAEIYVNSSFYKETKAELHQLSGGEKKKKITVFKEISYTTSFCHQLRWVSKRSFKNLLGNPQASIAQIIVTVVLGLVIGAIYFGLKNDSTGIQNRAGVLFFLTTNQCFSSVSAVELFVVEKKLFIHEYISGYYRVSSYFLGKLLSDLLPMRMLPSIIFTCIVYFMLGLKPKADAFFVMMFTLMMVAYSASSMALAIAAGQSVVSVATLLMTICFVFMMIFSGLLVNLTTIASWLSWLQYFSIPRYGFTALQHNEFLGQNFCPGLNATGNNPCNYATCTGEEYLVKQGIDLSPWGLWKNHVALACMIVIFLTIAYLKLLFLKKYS
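System: two drug-resistant human cell lines, ABCG2 and ABCB1; controls: nicardipine high and DMSO low controls; times: 10 min exposure at 25 °C with rotation, no wash; detection: flow cytometry of retained JC-1 fluorescence; read-out basis: percent efflux inhibition, scaled nicardipine 100% to DMSO 0%; doses: one concentration, 6.6 µM final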
GSH fluor: GSH bead compound fluorescence profile. 0.25% of 190,000 active. fluorescence (KMESF) at 10 µM. AID 1776. GSH beads flow cytometry, compound fluorescence 488/530 nm; active compounds read high; in the data active = fluorescence above about 89;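 also: glutathione beads carrying GST-tagged Bcl family fusion proteins plus one bare bead set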
ABCB1 inh: blocks JC-1 efflux by human ABCB1 transporter. inhibition, % at 6.6 µM. CCRF-Adr cells, flow cytometry. P08183. 0.067% of 190,000 active; in the data active = inhibition above about 40%;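 also: higher value means more JC-1 retained so stronger ABCB1 efflux block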
A number is an active result; i = inactive; nt = not tested or not shown. Rule as the data show it, unless noted: active = inhibition above about 50%; inactive = the rest.

SMILES	Avidin fluor	PKD1 inh	Lmaj promast	ABCG2 inh	GSH fluor	ABCB1 inh
O=[N+]([O-])c1cc(-c2ncccn2)cs1	i	i	i	i	i	i
CCN(CC)S(=O)(=O)c1ccc(NC(=S)NC(=O)C(C)C)cc1	i	i	72	i	i	i
COc1ccc(OCCCC(=O)Nc2cc([N+](=O)[O-])ccc2C)cc1	i	i	i	i	i	i
CCc1cc2ccccc2nc1SCC(=O)N1CCN(C(=O)c2ccco2)CC1	i	i	i	i	i	i
COc1ccccc1N=c1scc(-c2ccc3c(c2)NC(=O)CO3)n1CC1CCCO1 (centres undefined)	i	i	i	i	i	i
COCc1c(C(=O)OC)nnn1-c1ccc(C(F)(F)F)cc1[N+](=O)[O-]	i	i	i	i	i	i
COc1ccccc1NS(=O)(=O)c1cccc(NC(=O)Nc2cccc(Cl)c2)c1	i	i	100	i	i	i
CC(C)OC(=O)/C(C#N)=C/c1c[nH]c2ccccc12	i	i	i	i	i	i
CCOC(=O)c1c(C)oc2c1c(C=NCc1ccccn1)c(O)c1ccccc12	i	i	98	i	i	i
CCN(CC)c1ccc(/C=N/Nc2nc(C)cc(=O)[nH]2)c(O)c1	i	i	99	i	i	i
O=c1cnn(-c2ccccc2)c(-c2ccccc2)c1	i	i	82.0	i	i	i
CC(C)c1ccc(CN(C)CC(O)c2ccccc2)cc1 (centres undefined)	i	i	75	i	i	i
O=C(NCCCN1CCOCC1)C(=O)N/N=C/c1ccccc1O	i	nt	nt	nt	nt	nt
C=CCNC(=O)C1COc2ccccc2O1 (centres undefined)	i	nt	nt	nt	nt	nt
CCCCOc1ccc(S(=O)(=O)Nc2ccc(NC(C)=O)cc2)cc1	i	i	i	i	129	i
CN(C)CCC=C1c2ccccc2CCc2ccccc21	i	i	87.9	i	i	i
CCOc1ccc(N(CC(=O)NC2CCCC(C)C2C)S(=O)(=O)c2c(C)noc2C)cc1 (centres undefined)	i	i	i	i	i	i
C/C(=N/OCO/N=C(\C)c1ccc(F)cc1F)c1ccc(F)cc1F	i	i	i	i	i	i
CC(NCCOCCOc1ccccc1)c1ccccc1 (centres undefined)	i	i	i	i	i	i
Cc1nc(NCCN2CCOCC2)c2oc3ccccc3c2n1	i	i	i	i	i	i
CN1/C(=C\C(=O)c2cncc(Br)c2)C(C)(C)c2ccccc21	i	i	91	i	i	i
O=C1CCCc2ccccc2N1	i	i	i	i	i	i
COc1ccc(NC(=O)CC2CCCC2)cc1S(=O)(=O)N1CCCCC1	i	i	i	i	i	i
O=C1c2cc(S(=O)(=O)NCCCO)ccc2-c2ccc(S(=O)(=O)NCCCO)cc21	i	i	i	i	251	i
O=C(CN1CCN(c2ccc([N+](=O)[O-])cc2Cl)CC1)N1CCOCC1	i	nt	nt	nt	nt	nt
SMILES	Avidin fluor	PKD1 inh	Lmaj promast	ABCG2 inh	GSH fluor	ABCB1 inh
CCCc1ccc(Oc2cn[nH]c2-c2ccc(O)cc2O)cc1	i	i	95.0	i	i	i
Cc1ccc(SCC(=O)N2c3ccccc3Sc3ccccc32)cc1	i	i	i	i	i	i
CC1CCCN(CCOCCOc2ccc(Cl)cc2Br)C1 (centres undefined)	i	i	98	i	i	i
CC1CC(C)(C)Nc2ccc(OC(=O)c3ccco3)cc21 (centres undefined)	i	i	98.4	i	i	i
Cc1cc(N/N=C/c2ccccc2F)nc(NCc2ccccc2)n1	i	nt	nt	nt	nt	nt
COc1ccc(C(C(=O)NC2CCCCC2)N(C(=O)c2ccccn2)c2cccnc2)cc1 (centres undefined)	i	i	i	i	i	i
Nc1[nH]ncc1-c1ccccc1	i	i	i	i	i	i
CCOC(=O)Cc1csc(NC(=O)CCS(=O)(=O)Cc2ccccc2)n1	i	i	i	i	i	i
COc1cc(CNCCc2ccccc2)cc(Br)c1OCC(=O)Nc1ccccc1C	i	i	100	i	i	i
c1ccc(CNc2ccc(CNc3ncn[nH]3)cc2)cc1	i	i	64	i	i	i
CC1=C(C)CC(C(=O)Nc2cccc([N+](=O)[O-])c2)C(C(=O)O)C1 (centres undefined)	i	i	66.8	i	i	i
COc1ccc(N2C(=O)CC(Nc3ccc(N4CCOCC4)cc3)C2=O)c(OC)c1 (centres undefined)	i	i	i	i	i	i
Cc1ccc2cc(C(c3nnnn3Cc3ccccc3)N3CCc4ccccc43)c(=O)[nH]c2c1 (centres undefined)	i	i	i	i	i	i
COC(=O)c1ccc(-n2c(C)cc(-c3csc(NC(=O)c4ccc(S(=O)(=O)N(C)C)cc4)n3)c2C)cc1	i	i	57	i	i	i
CCc1ccc(NC(=S)NC(=O)c2c(-c3ccccc3Cl)noc2C)cc1	i	nt	nt	nt	nt	nt
O=C(Nc1ccccc1)c1nnsc1S(=O)c1ccc(Cl)cc1 (centres undefined)	i	i	i	i	i	i
COc1cc(OC)c(NC(=O)CCCn2c(=O)oc3ccccc32)cc1Cl	i	i	i	i	i	i
COc1cc(CNCc2cccs2)ccc1OCC(N)=O	i	i	i	i	i	i
C/C(CC(=O)Nc1cccc(Cl)c1Cl)=N\NC(=O)c1ccccc1N	i	i	i	i	i	i
CCOC(=O)C1(Cc2ccccc2)CCCN(C2CCN(C(C)=O)CC2)C1 (centres undefined)	i	i	79.3	i	i	i
COc1ccccc1Nc1nc(-c2sc(NC(=O)CC(C)C)nc2C)cs1	i	i	67.2	i	i	i
CCOC(=O)C1CCCN(C(=O)CN2C(=O)/C(=C/c3ccc(OC)cc3)Oc3ccccc32)C1 (centres undefined)	i	i	73.6	i	i	i
O=C(Oc1c(CN2CCOCC2)cc(Cl)c2cccnc12)c1cccs1	i	i	100	i	i	i
Cc1cccc2sc(N(CCCN(C)C)C(=O)c3nc4ccccc4s3)nc12	i	i	78	i	i	i
COc1ccc(COc2cc(-c3cccc(OC)c3)nc3ccc(NC(=O)c4cccnc4)cc23)cc1	i	i	99.9	i	i	i
SMILES	Avidin fluor	PKD1 inh	Lmaj promast	ABCG2 inh	GSH fluor	ABCB1 inh
O=C1CCCC2=C1C(c1ccco1)Nc1ccc(C(=O)c3ccccc3)cc1N2 (centres undefined)	i	i	73.3	i	i	i
Cc1ccc([C@H]2C(C#N)=C(N)Oc3cc(C)oc(=O)c32)o1	i	i	100	i	i	i
Cc1ccc(S(=O)(=O)N2Cc3ccccc3CC2C(=O)Nc2ccc3c(c2)OCO3)cc1 (centres undefined)	i	i	100	i	i	i
COc1cccc(NC(=O)c2ncn[nH]2)c1	i	i	i	i	i	i
O=C1c2cccc3c(Nc4ccccc4Cl)c([N+](=O)[O-])cc(c23)C(=O)N1CCO	i	i	i	i	i	i
O=C(CN(C1CCCCC1)C1CCCCC1)N1CCc2ccccc2C1	i	i	64.3	i	i	i

Bioassay records (PubChem)
